Assay results pooled from the literature.
Each line is one published result; the experiments were not run side by side.
Target: Activin receptor type-1-like (ACVRL1, Homo sapiens, UniProt P37023)

Compound	test	setting	measurement	result
Cc1cnc(NC2CCOCC2)nc1-n1cnc(C(=O)NC(CN)c2cc(F)cc(Cl)c2)c1 (stereo not drawn)	enzyme activity, inhibitor, radiometric	1 µM	remaining activity	100%
CC(C)(C)c1nc2c(s1)c1nc(N)ncc1c1ccc(NS(=O)(=O)c3c(F)cccc3F)c(F)c12	enzyme activity, inhibitor, radiometric	1 µM	remaining activity	87%
COc1cc2c(N3CCN(C(=O)Nc4ccc(OC(C)C)cc4)CC3)ncnc2cc1OCCCN1CCCCC1	cell-free assay	0.5 µM	remaining signal	102%
Cc1cc(NC(=O)c2cccc3cc(-c4cccc5[nH]nc(N)c45)ccc23)ccc1F	enzyme activity, inhibitor	0.1 µM	activity vs control	143%
CCS(=O)(=O)c1cc2cc(C[C@](O)(CC(C)(C)c3ccc(F)cc3C(N)=O)C(F)(F)F)[nH]c2cn1	cell-free assay, competition with immobilised ligand	1 µM	remaining binding	100%
O=C(Nc1cnn(-c2csc(C(=O)NC3COC3)c2)c1)Nc1c(F)cccc1Cl	enzyme activity, inhibitor	5 µM	remaining activity	120%
CO[C@@H](C)c1c(Nc2ccc([C@H](N(C)C(=O)C3CCS(=O)(=O)CC3)C(F)(F)F)cc2)cnc2cc(Cl)nn12	cell-free assay, competition with immobilised ligand	1 µM	remaining binding	100%
Cc1sc(C(=O)NC2COC2)cc1-n1cc(NC(=O)Nc2c(F)cccc2Cl)cn1	enzyme activity, inhibitor	10 µM	remaining activity	78.7%
CC(=O)c1c(NS(C)(=O)=O)c2cc(-c3ccc(Cl)cc3)c(-c3ccc(Cl)cc3Cl)nc2n(C)c1=O	cell-free assay, competition with immobilised ligand	1 µM	remaining binding	100%
COc1cc(Nc2c(C#N)cnc3cc(OCCCN4CCN(C)CC4)c(OC)cc23)c(Cl)cc1Cl	cell-free assay	0.5 µM	remaining signal	67.6%
CCCCN(CCCC)C(=O)CN1C[C@H](c2cc(OC)c3c(c2)OCO3)[C@@H](C(=O)O)[C@@H]1CC(C)(C)CCC	cell-free assay, competition with immobilised ligand	1 µM	remaining binding	100%
C#Cc1cccc(Nc2ncnc3cc(OCCOC)c(OCCOC)cc23)c1	cell-free assay	0.5 µM	remaining signal	101%
CC(C)(O)[C@H]1CC[C@H](Nc2ccc3ncc(-c4cccc(C(F)(F)F)c4)n3n2)CC1	enzyme activity, inhibitor	1 µM	remaining activity	66.7%
CNC(=O)c1cc(Oc2ccc(NC(=O)Nc3ccc(Cl)c(C(F)(F)F)c3)cc2)ccn1	cell-free assay	0.5 µM	remaining signal	104%
O=C(O)[C@@H]1[C@@H](Cn2nnc3ccccc3c2=O)CC[C@H]1C(=O)c1ccc(OCCC2CCOCC2)cc1	binding, competition with immobilised ligand	1 µM	remaining binding	97%
